Values after ≈ are worked out from the molar mass of the structure shown. Positions of bridges follow the written chain, without caps; N, C: chain ends. Non-standard residues stand in square brackets, D forms with d. Residues, ends and D or L forms follow the SMILES beside them. NMeF = CN[C@@H](Cc1ccccc1)C(=O)O; NMeNle = CCCC[C@H](NC)C(=O)O; Nle = CCCC[C@H](N)C(=O)O
Tests used:
[1] = 1-Octanol/phosphate buffered-saline distribution coefficient, logD of compound at pH 7.4 measured after 4 hrs by LC-MS analysis; format: physicochemical
Summary of the method: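 PBS pH 7.4 and 1-octanol, each pre-saturated with the other. 10 mM DMSO stock, dispensed with an internal reference compound in triplicate and dried. Residue shaken in octanol plus buffer for at least 4 h, then centrifuged to separate phases. Both phases quantified by LC-MS/MS. Log D taken from the phase peak-area ratio, normalised to internal standard.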

[2] = Apparent permeability across apical to basolateral membrane in MDCKII-LE cells measured after 120 mins by RapidFire-MS analysis; format: ADME, cell-based, Canis lupus familiaris; details: dog, MDCK
Summary of the method: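 MDCK-LE (low efflux) cells seeded at about 265,000 cells/cm² on Transwells and cultured 4 days. Apical-to-basal transport run in triplicate at 10 μM in HBSS/10 mM HEPES pH 7.4 with 0.02% BSA, 120 min at 37 °C without shaking. Bestatin used as integrity marker. Donor and acceptor quantified by MS against glyburide internal standard. Papp and % recovery calculated.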

[3] = Aqueous solubility of the compound at pH 6.8; format: physicochemical; details: buffer
Summary of the method: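 Thermodynamic (equilibrium) solubility. 10 mM DMSO stock dried down, then pH 6.8 phosphate buffer added to a target of 1 mM. Shaken at 1350 rpm at ambient temperature for 16–24 h. Supernatant centrifuged twice, diluted 200-fold and quantified by RapidFire-MS/MS against a 4-point calibration curve.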

[4] = Clearance in Sprague-Dawley rat liver microsomes measured up to 30 mins in presence of NADPH by HPLC-MS/MS analysis; format: ADME, Microsome; details: read-out: CLH
[5] = Clearance in human liver microsomes measured up to 30 mins in presence of NADPH by HPLC-MS/MS analysis; format: ADME, Microsome; details: read-out: CLH
Summary of the method: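 Human liver microsomes at 1.25 mg/mL protein in phosphate buffer pH 7.4. Test article at 10 μM, shaken at 37 °C. Reaction started with 2 mM NADPH/4 mM MgCl₂. Aliquots taken at 0, 5, 15 and 30 min and quenched with acetonitrile containing glibenclamide. Parent remaining measured by LC-MS/MS. Elimination rate constant converted to in vitro clearance.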

[6] = Cmax in Sprague-Dawley rat systemic circulation at 5 mg/kg, po or 0.5 mg/kg, iv measured up to 24 hrs by HPLC-MS/MS analysis; format: ADME, organism-based; set-up: dose 5 mg/kg, time <=24
Summary of the method: (§1)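 Rat dosing in PEG300:20% Solutol/PBS (10:25:65). IV into a jugular cannula at 0.5 mg/kg (1 mg/kg for some analogues), 1 mL/kg. PO by gavage at 5 mg/kg from a 0.5 mg/mL solution. Blood drawn via jugular cannula at 5 min (IV only), 15 min, 0.5, 1, 2, 4, 7 and 24 h. Plasma analysed by HPLC-MS/MS. Parameters from noncompartmental analysis.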

[7] = AUC in Sprague-Dawley rat systemic circulation at 5 mg/kg, po or 0.5 mg/kg, iv measured up to 24 hrs by HPLC-MS/MS analysis; format: ADME, organism-based; set-up: dose 5 mg/kg, time <=24; summary of the method: as §1
[8] = Clearance in Sprague-Dawley rat at 5 mg/kg, po or 0.5 mg/kg, iv measured up to 24 hrs by HPLC-MS/MS analysis; format: ADME, organism-based; details: in vivo; summary of the method: as §1
[9] = Half life in Sprague-Dawley rat at 5 mg/kg, po or 0.5 mg/kg, iv measured up to 24 hrs by HPLC-MS/MS analysis; format: ADME, organism-based; details: in vivo; summary of the method: as §1
[10] = Volume of distribution at steady state in Sprague-Dawley rat at 5 mg/kg, po or 0.5 mg/kg, iv measured up to 24 hrs by HPLC-MS/MS analysis; format: ADME, organism-based; details: in vivo, read-out: Vdss; summary of the method: as §1
[11] = Oral bioavailability in Sprague-Dawley rat at 5 mg/kg measured up to 24 hrs by HPLC-MS/MS analysis; format: ADME, organism-based; details: in vivo; summary of the method: as §1
[12] = Cmax in Sprague-Dawley rat hepatic portal vein circulation at 5 mg/kg, po or 0.5 mg/kg, iv measured up to 24 hrs by HPLC-MS/MS analysis; format: ADME, organism-based; set-up: dose 5 mg/kg, time <=24
[13] = AUC in Sprague-Dawley rat hepatic portal vein circulation at 5 mg/kg, po or 0.5 mg/kg, iv measured up to 24 hrs by HPLC-MS/MS analysis; format: ADME, organism-based; set-up: dose 5 mg/kg, time <=24

Row | logD at 4 h [1] | Papp A→B at 2 h [2] [×10⁻⁶ cm/s] | solubility [3] [µM] | microsomal CLint [4] [µL/min/mg] | microsomal CLint [5] [µL/min/mg] | Cmax [6] [nM] | AUC at 24 h [7] [µM·h] | clearance [8] [mL/min/kg] | half-life [9] [min] | Vd [10] [L/kg] | bioavailability [11] [%] | Cmax [12] [nM] | AUC at 24 h [13] [µM·h] | Structure (SMILES)
1 | 4.2 | 1.5 | 18 (≈ 14.4 µg/mL) | ≥ 350 | ≥ 350 |  |  |  |  |  |  |  |  | CCCC[C@@H]1NC(=O)[C@H](CCCC)N(C)C(=O)[C@H](CCCC)NC(=O)[C@H](CCCC)N(C)C(=O)[C@@H](Cc2ccccc2)NC(=O)CSC[C@H](C(=O)NC)NC1=O
2 | 5.2 | < 0.35 | < 4 | ≥ 120 | ≥ 120 | 161 | 0.372 | 28.4 |  |  | 13 |  |  | CCCC[C@@H]1NC(=O)[C@H](CCCC)N(C)C(=O)[C@H](CCCC)NC(=O)[C@H](Cc2ccccc2)N(C)C(=O)[C@H]([C@@H](C)O)NC(=O)[C@H](CCCC)N(C)C(=O)[C@@H](Cc2ccccc2)NC(=O)CSC[C@@H](C(=O)NC)NC1=O
3 | 6 | < 0.35 | < 4 | ≥ 120 | ≥ 120 | 411 | 1.27 | 33 |  |  | 54 |  |  | CCCC[C@@H]1NC(=O)[C@H](CCCC)N(C)C(=O)[C@H](CCCC)NC(=O)[C@H](CCCC)N(C)C(=O)[C@H](CCCC)NC(=O)[C@H](CCCC)N(C)C(=O)[C@@H](Cc2ccccc2)NC(=O)CSC[C@@H](C(=O)NC)NC1=O
4 | 4.6 | 3.9 | 5 (≈ 4.01 µg/mL) | ≥ 350 | ≥ 350 | 1030 | 2.29 | 8.9 | 228 | 1 | 19 | 819 | 1.86 | CCCC[C@@H]1NC(=O)[C@H](Cc2ccccc2)NC(=O)CSC[C@H](C(=O)NC)NC(=O)[C@H](CCCC)N(C)C(=O)[C@H](CCCC)NC(=O)[C@H](CCCC)N(C)C1=O
5 | 4.8 | 6.4 | 9 (≈ 8.22 µg/mL) | ≥ 480 | ≥ 480 | 868 | 2.13 | 35 | 36 | 1.2 | 86 |  |  | CCCC[C@@H]1NC(=O)[C@H](CCCC)N(C)C(=O)[C@@H]2CCCN2C(=O)[C@H](CCCC)N(C)C(=O)[C@H](Cc2ccccc2)NC(=O)CSC[C@@H](C(=O)NC)NC(=O)[C@H](CCCC)N(C)C1=O ({CH2CO}-F[NMeNle]P[NMeNle][Nle][NMeNle]C-NHMe; thioether N-7)
6 | 6.1 | < 0.35 | < 4 | ≥ 120 | ≥ 120 | 436 | 1.08 | 12 |  |  | 17 |  |  | CCCC[C@@H]1NC(=O)[C@H](Cc2ccccc2)NC(=O)CSC[C@@H](C(=O)NC)NC(=O)[C@H](CCCC)N(C)C(=O)[C@H](CCCC)N(C)C(=O)[C@H](CCCC)N(C)C(=O)[C@H](CCCC)NC(=O)[C@H](CCCC)N(C)C1=O ({CH2CO}-F[Nle][NMeNle][Nle][NMeNle][NMeNle][NMeNle]C-NHMe; thioether N-8)

More lines, now with the values behind:

Row | Structure (SMILES) | logD at 4 h [1] | Papp A→B at 2 h [2] [×10⁻⁶ cm/s] | solubility [3] [µM] | microsomal CLint [4] [µL/min/mg] | microsomal CLint [5] [µL/min/mg] | Cmax [6] [nM] | AUC at 24 h [7] [µM·h] | clearance [8] [mL/min/kg] | half-life [9] [min] | Vd [10] [L/kg] | bioavailability [11] [%] | Cmax [12] [nM] | AUC at 24 h [13] [µM·h]
7 | CCCC[C@@H]1NC(=O)C2CCCN2C(=O)[C@H](CCCC)NC(=O)[C@H](Cc2ccccc2)NC(=O)CSC[C@H](C(=O)NC)NC(=O)[C@H](CCCC)NC1=O (stereo not given in full) | 3.1 | 0.6 | 200 (≈ 152 µg/mL) | ≥ 350 | ≥ 350 | 1.7 | 0.0006 | 222 | 12 | 2 | < 1 |  | 
8 | CCCC[C@@H]1NC(=O)[C@H](CCCC)NC(=O)[C@H]2CCCN2C(=O)[C@H](CCCC)NC(=O)[C@H](Cc2ccccc2)NC(=O)CSC[C@H](C(=O)NC)NC(=O)[C@H](CCCC)NC1=O | 3.7 | 0.2 | 9 (≈ 7.84 µg/mL) | ≥ 480 | ≥ 480 |  |  | 72 | 4.8 | 0.2 | < 1 |  | 
9 | CCCC[C@@H]1NC(=O)[C@H](CCCC)NC(=O)[C@H](CCCC)NC(=O)[C@@H](Cc2ccccc2)NC(=O)CSC[C@H](C(=O)NC)NC(=O)[C@H](CCCC)NC1=O | 3.6 | 0.4 | 5 (≈ 3.87 µg/mL) | ≥ 350 | ≥ 350 |  |  |  |  |  |  |  | 
10 | CCCC[C@@H]1NC(=O)[C@H](Cc2ccccc2)N(C)C(=O)CSC[C@H](C(=O)NC)N(C)C(=O)[C@H](CCCC)NC(=O)[C@H](CCCC)N(C)C(=O)[C@H](CCCC)NC1=O | 4.1 | 8 | 12 (≈ 9.79 µg/mL) | ≥ 350 | ≥ 350 | 114 | 0.258 | 86 | 54 | 2.1 | 20 | 140 | 0.173
11 | CCCC[C@@H]1NC(=O)[C@H](Cc2ccccc2)NC(=O)CSC[C@H](C(=O)NC)NC(=O)[C@H](CCCC)NC(=O)[C@H](CCCC)NC(=O)[C@H](CCCC)NC1=O | 3.6 | 0.6 | < 4 | ≥ 350 | ≥ 350 |  |  | 702 | 18 |  | < 1 |  | 
12 | CCCC[C@@H]1NC(=O)[C@H](Cc2ccccc2)N(C)C(=O)CSC[C@H](C(=O)NC)N(C)C(=O)[C@H](CCCC)NC(=O)[C@H](CCCC)N(C)C(=O)C2CCCN2C1=O (stereo not given in full) | 3.6 | 6.3 | 216 (≈ 173 µg/mL) | ≥ 350 | ≥ 350 | 152 | 0.092 | 72 | 18 | 1.3 | 6 |  | 
13 | CCCC[C@@H]1NC(=O)[C@H](Cc2ccccc2)N(C)C(=O)[C@@H]2CCCN2C(=O)[C@H](CCCC)N(C)C(=O)[C@H](Cc2ccccc2)NC(=O)CSC[C@@H](C(=O)NC)NC(=O)[C@H](CCCC)N(C)C1=O ({CH2CO}-F[NMeNle]P[NMeF][Nle][NMeNle]C-NHMe; thioether N-7) | 4.9 | 2.3 | 9 (≈ 8.53 µg/mL) | ≥ 480 | ≥ 480 | 1950 | 1.31 | 19 | 90 | 1.1 | 84 |  | 
14 | CCCC[C@@H]1NC(=O)[C@H](CCCC)NC(=O)[C@H](CCCC)N(C)C(=O)[C@@H]2CCCN2C(=O)[C@H](CCCC)N(C)C(=O)[C@H](Cc2ccccc2)NC(=O)CSC[C@@H](C(=O)NC)NC1=O ({CH2CO}-F[NMeNle]P[NMeNle][Nle][Nle]C-NHMe; thioether N-7) | 4.7 | 0.8 | 9 (≈ 8.09 µg/mL) | ≥ 480 | ≥ 480 | 18 | 0.01 | 106 | 42 | 4.4 | 1 |  | 

— ChEMBL document CHEMBL4808165, “Design of Thioether Cyclic Peptide Scaffolds with Passive Permeability and Oral Exposure” (J Med Chem, 2021)
